Assay results as given in ChEMBL document CHEMBL3286382, “Synthesis and biological evaluation of imidazo[1,2-a]pyrimidines and imidazo[1,2-a]pyridines as new inhibitors of the Wnt/β-catenin signaling” (Eur J Med Chem, 2014).
Activity calls are given as the source filed them. No cut-off for these calls is given here.

Tests used:
[1] = test system: A549; experiment: Antiproliferative activity against human A549 cells after 72 hrs by MTT assay; type: functional; conditions: A549, 72 h
Procedure, shortened: (§1)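 Cells grown in DMEM with 10% FBS, penicillin G, streptomycin and L-glutamine, seeded 7 x 10^3 per well, left 24 h, then exposed to scalar concentrations in complete medium for 72 h at 37 °C, 5% CO2. Viability read by MTT; IC50 taken as the concentration giving 50% inhibition of proliferation.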

[2] = test system: LoVo; experiment: Antiproliferative activity against human LoVo cells after 72 hrs by MTT assay; type: functional; procedure, shortened: as §1
[3] = test system: HepG2; experiment: Antiproliferative activity against human HepG2 cells after 72 hrs by MTT assay; type: functional; conditions: HepG2, 72 h; procedure, shortened: as §1
[4] = test system: HT-29; experiment: Antiproliferative activity against human HT-29 cells after 72 hrs by MTT assay; type: functional; conditions: HT-29, 72 h; procedure, shortened: as §1
[5] = test system: HT-29; experiment: Inhibition of Wnt signaling in human HT29 cells assessed as inhibition of beta-catenin-mediated Tcf/Lef transcriptional activity after 24 hrs by dual luciferase reporter gene assay relative to control; type: cell-based; conditions: HT-29, 24 h
[6] = Antiproliferative activity against human fibroblasts after 72 hrs by MTT assay; type: cell-based, Fibroblast
[7] = test system: HT-29; experiment: Inhibition of Wnt/beta-catenin signaling in human HT29 cells assessed as […] in axin2 mRNA expression at 25 uM after 24 hrs by quantitative real-time PCR assay; type: cell-based
Procedure, shortened: (§2)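 Total RNA was extracted with TRIzol from HT-29 cells treated for 24 h. Transcripts were measured by real-time RT-PCR with GUS as the reference gene, and expression was expressed relative to untreated cells.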

[8] = test system: HT-29; experiment: Inhibition of Wnt/beta-catenin signaling in human HT29 cells assessed as increase in phosphorylated c-myc level at 25 uM after 24 hrs by Western blot analysis; type: cell-based
Procedure, shortened: (§3)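 After 24 h exposure, HT-29 cells were washed in cold PBS, lysed on ice for 30 min and cleared at 15 000 g, 4 °C. 10 µg protein was run on 12% SDS-PAGE and transferred to PVDF. Blots were probed with specific primary antibodies, then peroxidase-labelled secondaries, and developed by ECL. β-actin re-probing served as the loading control.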

[9] = test system: HT-29; experiment: Inhibition of Wnt/beta-catenin signaling in human HT29 cells assessed as downregulation of cyclin D1 protein expression at 25 uM after 24 hrs by Western blot analysis; type: cell-based; procedure, shortened: as §3
[10] = test system: HT-29; experiment: Inhibition of Wnt/beta-catenin signaling in human HT29 cells assessed as […] protein level at 25 uM after 24 hrs by Western blot analysis; type: cell-based; procedure, shortened: as §3
[11] = test system: HT-29; experiment: Inhibition of Wnt signaling in human HT29 cells assessed as inhibition of beta-catenin-mediated Tcf/Lef transcriptional activity at 25 uM after 24 hrs by dual luciferase reporter gene assay relative to control; type: cell-based
Procedure, shortened: (§4)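 HT-29 cells (1.4 x 10^4) were co-transfected with 1 µg BAT-LUX, which carries 7 TCF sites and the siamois promoter driving firefly luciferase, plus 1 µg Renilla vector. Cells were then treated at 37 °C for 24 h, with or without the GSK-3β inhibitor LiCl. Dual-Glo readout; values are the mean firefly/Renilla ratio.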

[12] = test system: HT-29; experiment: Cell cycle arrest in human HT-29 cells assessed as accumulation of cells at G1 phase at 25 uM after 24 hrs by flow cytometry; type: functional, cell-based
Procedure, shortened: (§5)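 Exponentially growing HT-29 cells (1.5 × 10^5) were treated with the compounds for 24 h, then collected and fixed in ice-cold 70% ethanol. Fixed cells were treated with lysis buffer holding RNase A and 0.1% Triton X-100, stained with PI and analysed for DNA content by flow cytometry.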

[13] = test system: HT-29; experiment: Inhibition of Wnt/beta-catenin signaling in human HT29 cells assessed as effect on c-myc mRNA expression at 25 uM after 24 hrs by quantitative real-time PCR assay; type: cell-based; procedure, shortened: as §2
[14] = test system: HT-29; experiment: Inhibition of Wnt signaling in human HT29 cells assessed as beta-catenin dephosphorylation at S33/37/T41 residues at 25 uM after 24 hrs by Western blot analysis; type: cell-based; procedure, shortened: as §3
[15] = test system: HT-29; experiment: Inhibition of Wnt/beta-catenin signaling in human HT29 cells assessed as GSK3-beta dephosphorylation at Ser21/Ser9 residues at 25 uM after 24 hrs by Western blot analysis; type: cell-based; procedure, shortened: as §3
[16] = test system: HT-29; experiment: Inhibition of Wnt/beta-catenin signaling in human HT29 cells assessed as downregulation of cyclin B1 protein expression at 25 uM after 24 hrs by Western blot analysis; type: cell-based; procedure, shortened: as §3
[17] = test system: HT-29; experiment: Cell cycle arrest in human HT-29 cells assessed as reduction of cells in S phase at 25 uM after 24 hrs by flow cytometry; type: functional, cell-based; procedure, shortened: as §5
[18] = test system: HT-29; experiment: Inhibition of Wnt/beta-catenin signaling in human HT29 cells assessed as increase in p21 protein expression at 25 uM after 24 hrs by Western blot analysis; type: cell-based; procedure, shortened: as §3
[19] = test system: HT-29; experiment: Cell cycle arrest in human HT-29 cells assessed as reduction of cells in G2/M phase at 25 uM after 24 hrs by flow cytometry; type: functional, cell-based; procedure, shortened: as §5
[20] = test system: HT-29; experiment: Inhibition of Wnt/beta-catenin signaling in human HT29 cells assessed as decrease in TCF4 mRNA expression at 25 uM after 24 hrs by quantitative real-time PCR assay; type: cell-based; procedure, shortened: as §2
[21] = species: Danio rerio; experiment: Toxicity in zebrafish larvae assessed as mortality at 1 uM treated for 7 days; type: organism-based; conditions: in vivo, 168 h
Procedure, shortened: (§6)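 Wild-type zebrafish larvae raised under standard conditions were exposed to compounds dissolved in E3 medium. The medium containing compound was renewed every day for 7 days. The read-out was survival rate (mortality) at the end of exposure.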

[22] = species: Danio rerio; experiment: Toxicity in zebrafish larvae assessed as mortality at 5 to 25 uM treated for 7 days; type: organism-based; conditions: in vivo, 168 h; procedure, shortened: as §6
[23] = test system: HT-29; experiment: Inhibition of Wnt signaling in human HT29 cells assessed as inhibition of beta-catenin-mediated Tcf/Lef transcriptional activity at 25 uM after 24 hrs by dual luciferase reporter gene assay relative to control in presence of GSK-3beta inhibitor LiCl; type: cell-based; procedure, shortened: as §4
[24] = test system: HT-29; experiment: Inhibition of Wnt signaling in human HT29 cells assessed as increase in cytoplasmic beta-catenin at 25 uM after 24 hrs by fluorescence microscopy; type: cell-based
Procedure, shortened: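 Cells were fixed in cold 4% formaldehyde for 15 min and stained with anti-β-catenin (mouse, 1:50), then an Alexa-conjugated secondary, with DAPI counterstain. Images were taken on a video-confocal microscope with a 60x objective.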

[25] = species: Danio rerio; experiment: Inhibition of Wnt/beta-catenin signaling in zebrafish larvae assessed as inhibition of Tcf/Lef transcriptional activity at 10 uM after 72 hrs by GFP reporter assay; type: functional, organism-based
Procedure, shortened: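 TCF/LEF-GFP reporter zebrafish were exposed from 24 hours post-fertilization for 72 h, with compounds dissolved in E3 medium that was renewed daily. GFP in the head and intestine was imaged by fluorescence stereomicroscope at 8X, alongside bright-field images.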

| SMILES | GI50 [1] [µM] | GI50 [2] [µM] | GI50 [3] [µM] | GI50 [4] [µM] | IC50 [5] [µM] | other results |
| --- | --- | --- | --- | --- | --- | --- |
| CC(=O)Nc1cc(OCC(C)C)nc(SCc2ccccc2)n1 | 19.9 | 53.9 | 64.4 | 35.7 | > 100 | – |
| CC(=O)Nc1cc(=O)n(CC(C)C)c(SCc2ccccc2)n1 | 46.4 | 58.5 | 67.6 | 68.4 | 43 | – |
| CC(=O)Nc1cc(OCc2ccccc2)nc(SCc2ccccc2)n1 | 35.2 | 40 | 42.9 | 65.8 | 46.2 | – |
| Cc1ccn2cc(-c3ccc(NC(=O)c4ccccc4C(=O)O)cc3)nc2c1 | > 100 | – | – | > 100 | > 100 | – |
| COc1cc(OC)n2cc(-c3ccc(N(Cc4ccccc4)Cc4ccccc4)cc3)nc2n1 | 7 | 61.9 | > 100 | > 100 | 67 | – |
| Cc1ccc2nc(-c3ccc(N(Cc4ccccc4)Cc4ccccc4)cc3)cn2c1 | 60 | – | – | 37.6 | 19.5 | – |
| Cc1ccn2cc(-c3ccc(N)cc3)nc2c1 | > 100 | – | – | 93.6 | 42.2 | – |
| CC(C)Cn1c(SCc2ccccc2)nc(N)cc1=O | 83.3 | 68 | 77 | > 100 | 30.7 | – |
| Cc1ccc2nc(-c3ccc(N)cc3)cn2c1 | > 100 | 65.2 | > 100 | 82.9 | 52.6 | – |
| Cc1ccn2cc(-c3ccc(NCc4ccccc4)cc3)nc2c1 | – | – | – | 17.5 | 17.8 | GI50 at 72 h [6]: > 100 µM |
| COc1cc(OC)n2cc(-c3ccc(N)cc3)nc2n1 | > 100 | > 100 | > 100 | > 100 | 14.3 | – |
| Cc1ccc2nc(-c3ccc(NCc4ccccc4)cc3)cn2c1 | 56.1 | – | > 100 | 8.8 | 11.1 | inhibition [7]: Active; inhibition [8]: Active; inhibition [9]: Active; inhibition [10]: Active; inhibition [11]: Active; Activity [12]: inactive; inhibition [13]: inactive; inhibition [14]: Active; inhibition [15]: inactive; inhibition [16]: Active; GI50 at 72 h [6]: > 100 µM; Activity [17]: inactive; inhibition [18]: Active; Activity [19]: inactive; inhibition [20]: Active; Activity [21]: Non-toxic; Activity [22]: Toxic; inhibition [23]: Active |
| Cc1cc(O)n2cc(-c3ccc([N+](=O)[O-])cc3)nc2n1 | 38.9 | 87.6 | > 100 | 90.1 | 10.4 | inhibition [7]: Active; inhibition [8]: Active; inhibition [9]: Active; inhibition [10]: Active; inhibition [11]: Active; Activity [12]: inactive; inhibition [13]: inactive; inhibition [15]: inactive; inhibition [24]: Active; inhibition [16]: Active; GI50 at 72 h [6]: > 100 µM; Activity [17]: inactive; inhibition [18]: Active; Activity [19]: inactive; inhibition [20]: Active; inhibition [23]: Active |
| Nc1cc(OCc2ccccc2)nc(SCc2ccccc2)n1 | 46.2 | 53.7 | 49 | 53.9 | > 100 | – |
| Cc1ccc2nc(-c3ccc(NC(=O)c4ccccc4C(=O)O)cc3)cn2c1 | > 100 | 90.7 | > 100 | > 100 | 9.7 | inhibition [7]: Active; inhibition [10]: Active; inhibition [11]: Active; inhibition [14]: Active; inhibition [15]: inactive; inhibition [24]: Active; inhibition [23]: Active |
| Nc1cc(=O)n(Cc2ccccc2)c(SCc2ccccc2)n1 | > 100 | 84.9 | 97.8 | 100 | 54.3 | – |
| CCCSc1nc(N)cc(OCc2ccccc2)n1 | 51 | 54.2 | 87.1 | 88.2 | 22.3 | – |
| Cc1cc(OCc2ccccc2)n2cc(-c3ccc([N+](=O)[O-])cc3)nc2n1 | 71 | 74.9 | > 100 | > 100 | 16.1 | – |
| Cc1ccn2cc(-c3ccc([N+](=O)[O-])cc3)nc2c1 | 62.4 | – | – | > 100 | 23.1 | – |
| CNc1ccc(-c2cn3c(OC)cc(OC)nc3n2)cc1 | > 100 | > 100 | > 100 | > 100 | 72.2 | – |
| CCCSc1nc(NC(C)=O)cc(OCc2ccccc2)n1 | 75.7 | 54.9 | 75.1 | 59.9 | 81.8 | – |
| Cc1ccc2nc(-c3ccc([N+](=O)[O-])cc3)cn2c1 | > 100 | > 100 | > 100 | > 100 | 6.2 | inhibition [7]: Active; inhibition [11]: Active; inhibition [15]: inactive; inhibition [24]: Active; inhibition [23]: Active |
| COc1cc(OC)n2cc(-c3ccc([N+](=O)[O-])cc3)nc2n1 | 36.6 | 70.6 | 35.9 | > 100 | 57.8 | – |
| O=C(Nc1cccc2cccnc12)c1ccc(N2C(=O)[C@@H]3[C@H](C2=O)[C@@H]2C=C[C@H]3C2)cc1 | > 100 | 63.1 | 95.4 | > 100 | – | inhibition [7]: Active; inhibition [11]: Active; inhibition [25]: Active; inhibition [23]: Active |
| CC(C)COc1cc(N)nc(SCc2ccccc2)n1 | 18.7 | 54.5 | 60.8 | 40 | 72.2 | – |
| O=C1[C@H](Cc2ccc(O)cc2)N2C(=O)CCN(C(=O)NCc3ccccc3)[C@H]2CN1Cc1cccc2ccccc12 | 6.1 | 15.6 | 12.7 | 17.2 | 18.7 | inhibition [7]: Active; inhibition [11]: Active; inhibition [23]: Active |
| COc1cc(OC)n2cc(-c3ccc(NCc4ccccc4)cc3)nc2n1 | > 100 | > 100 | > 100 | > 100 | 34.6 | – |
